Source: ChEMBL document CHEMBL1926571, “Design, synthesis and the effect of 1,2,3-triazole sialylmimetic neoglycoconjugates on Trypanosoma cruzi and its cell surface trans-sialidase” (Bioorg Med Chem, 2012)

Assays:
[1] = tested on: Trypanosoma cruzi; assay: (§1) Inhibition of Trypanosoma cruzi trans-Sialidase; details: concentration not given here
[2] = tested on: Trypanosoma cruzi; assay: Antitrypanosomal activity against Trypanosoma cruzi […] infected in monkey LLC-MK2 cells after 4 days by beta-galactosidase reporter gene assay; format: functional, organism-based; details: LLC-MK2, 96 h
Method in brief: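 LLC-MK2 cells in phenol-red-free RPMI with 10% FBS, 2×10^3/well, grown 24 h, then infected with 1×10^4 trypomastigotes of T. cruzi Tulahuen expressing E. coli β-galactosidase; compounds added 24 h later (0.5 mM–3.5 µM) for 4 days. Lysed with PBS/0.5% Triton X-100 containing 100 µM CPRG, 4 h at 37 °C, A570. Concentration giving 50% trypanocidal activity reported as IC50.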

[3] = tested on: Trypanosoma cruzi; assay: Inhibition of Trypanosoma cruzi N-terminus His-tagged trans-Sialidase using MuNANA as substrate at 1 mM after 10 mins by fluorometric analysis
Method in brief: (§2)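 Recombinant His-tagged 70 kDa enzyme truncated of C-terminal repeats, retaining catalytic N-terminal domain. Triplicate wells: pH 7.4 phosphate buffer, enzyme and inhibitor (added as 4.0 or 2.0 mM solution, 1.0 or 0.5 mM final) preincubated 10 min at 26 °C; MuNANA added at 0.1 mM final. Released methylumbelliferone fluorescence (ex 360/em 460 nm) read after 10 min; percent inhibition.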

[4] = Cytotoxicity against C57BL/6 mouse spleen cells assessed as cell death at 500 to 780 uM mM after 24 hrs by propidium iodide staining-based flow cytometric analysis; details: 7.8 µM, in the assay text read “500 to 7.8 uM” for “500 to 780 uM”
Method in brief: (§3)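 Spleen cells from C57BL/6 mice, red cells lysed 5 min (Tris-HCl pH 7.5/ammonium chloride), in RPMI 1640 with 10% FBS at 5×10^5 cells/well, exposed to a range of compound concentrations for 24 h at 37 °C. Tween 20 at 0.5% as death control. Stained with 10 µg/mL propidium iodide, read by flow cytometry.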

[5] = tested on: Trypanosoma cruzi; assay: Inhibition of Trypanosoma cruzi N-terminus His-tagged trans-Sialidase using MuNANA as substrate at 0.5 mM after 10 mins by fluorometric analysis; method in brief: as §2
[6] = Binding affinity to Trypanosoma cruzi trans-Sialidase by surface plasmon resonance assay
[7] = as §1
[8] = Cytotoxicity against C57BL/6 mouse spleen cells assessed as cell death at 0.5 mM after 24 hrs by propidium iodide staining-based flow cytometric analysis; details: 500 µM; method in brief: as §3
[9] = Cytotoxicity against C57BL/6 mouse spleen cells assessed as cell death at 250 to 780 uM mM after 24 hrs by propidium iodide staining-based flow cytometric analysis; details: 7.8 µM, in the assay text read “250 to 7.8 uM” for “250 to 780 uM mM”; method in brief: as §3

| Compound | IC50 [2] [µM] | inhibition [3] [%] | inhibition [5] [%] | IC50 [7] [µM] | also measured |
| --- | --- | --- | --- | --- | --- |
| CCCCCCCCO[C@@H]1O[C@H](COC)[C@H](O)[C@H](O)[C@H]1O | – | – | – | – | inhibition [1]: 75% |
| CCCCCCCCO[C@@H]1O[C@H](CO)[C@H](O)[C@H](O)[C@H]1O | – | – | – | – | inhibition [1]: 84% |
| CC(=O)N[C@H]1[C@H]([C@H](O)[C@H](O)CO)O[C@@](OCc2cn([C@H]3[C@@H](O)[C@H](O)O[C@H](CO)[C@@H]3O)nn2)(C(=O)O)C[C@@H]1O | > 2000 | 69 | 1.5 | – | Activity [4]: Non-toxic |
| CC(=O)N[C@H]1[C@H]([C@H](O)[C@H](O)CO)O[C@@](CCCc2ccccc2)(C(=O)O)C[C@@H]1O | – | – | – | – | Kd [6]: 160 µM |
| CC(=O)N[C@H]1[C@H]([C@H](O)[C@H](O)CO)O[C@@](OCc2cn([C@@H]3[C@@H](O)[C@@H](O)O[C@H](CO)[C@H]3O)nn2)(C(=O)O)C[C@@H]1O | 726 | 67 | 1.5 | – | Activity [4]: Non-toxic |
| CO[C@H]1O[C@H](CO)[C@H](O)[C@H](OCc2cn(C(C(=O)O)C(C)O)nn2)[C@H]1O (some centres undefined) | 369 | 5 | 1.5 | – | Activity [8]: > 80% |
| CC(=O)N[C@H]1[C@H]([C@H](O)[C@H](O)CO)O[C@@](OCc2cn(C[C@H]3O[C@H](O)[C@H](O)[C@@H](O)[C@H]3O)nn2)(C(=O)O)C[C@@H]1O | 260 | 91 | 30 | – | Activity [8]: 55%; Activity [9]: Non-toxic |
| CC(=O)N[C@H]1[C@H]([C@H](O)[C@H](O)CO)O[C@@](OCc2cn([C@@H]3O[C@H](CO)[C@H](O)[C@H](O)[C@H]3O)nn2)(C(=O)O)C[C@@H]1O | 475 | 88 | 1.5 | – | Activity [8]: > 80% |

Further lines, with some results ahead:

| IC50 [2] [µM] | inhibition [3] [%] | inhibition [5] [%] | IC50 [7] [µM] | Compound | also measured |
| --- | --- | --- | --- | --- | --- |
| 125 | – | – | – | O=C(Cn1ccnc1[N+](=O)[O-])NCc1ccccc1 [BENZNIDAZOLE] | – |
| – | – | – | 2.5 | Cc1ccc(S(=O)(=O)Nc2cccc(C(=O)/C=C/c3ccc(O)c(O)c3)c2)cc1 | – |
| – | – | – | 0.58 | O=c1c(O)c(-c2cc(O)c(O)c(O)c2)oc2cc(O)cc(O)c12 [MYRICETIN] | – |
| – | – | – | 0.6 | Cc1ccc(S(=O)(=O)N2c3ccccc3C(=O)C3=Cc4cc(O)c(O)c5c(O)c(O)cc(c45)C32)cc1 (centres undefined) | – |
| – | – | – | 0.9 | Cc1ccc(S(=O)(=O)Nc2ccc(C(=O)/C=C/c3ccc(O)c(O)c3)cc2)cc1 | – |
